Active and inactive are the calls of the source. The rule behind the calls is not given here.
Legend:
[1] = target: 5-hydroxytryptamine receptor 2A (Rattus norvegicus, UniProt P14842); experiment: Displacement of [3H]ketanserin from 5HT2A receptor in rat cortex
[2] = target: T1, Adrenergic receptor alpha-1 (Rattus norvegicus, UniProt P15823+P23944+P43140); experiment: Displacement of [3H]prazosin from adrenergic alpha1 receptor in rat cortex
T1 sequence (P15823 whole entry): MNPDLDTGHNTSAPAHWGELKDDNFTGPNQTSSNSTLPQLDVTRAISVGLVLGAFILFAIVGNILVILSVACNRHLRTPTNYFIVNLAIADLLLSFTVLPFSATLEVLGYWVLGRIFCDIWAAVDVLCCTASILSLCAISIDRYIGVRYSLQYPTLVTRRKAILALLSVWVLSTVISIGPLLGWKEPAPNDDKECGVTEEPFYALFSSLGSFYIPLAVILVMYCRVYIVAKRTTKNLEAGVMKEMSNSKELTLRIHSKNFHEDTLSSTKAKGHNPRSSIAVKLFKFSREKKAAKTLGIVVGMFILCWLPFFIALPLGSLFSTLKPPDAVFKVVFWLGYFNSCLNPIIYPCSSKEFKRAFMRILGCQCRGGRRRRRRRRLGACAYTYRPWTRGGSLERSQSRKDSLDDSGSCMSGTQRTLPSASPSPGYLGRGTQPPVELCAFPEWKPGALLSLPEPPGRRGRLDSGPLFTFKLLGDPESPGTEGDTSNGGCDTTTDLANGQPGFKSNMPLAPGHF
T1 sequence (P23944 whole entry): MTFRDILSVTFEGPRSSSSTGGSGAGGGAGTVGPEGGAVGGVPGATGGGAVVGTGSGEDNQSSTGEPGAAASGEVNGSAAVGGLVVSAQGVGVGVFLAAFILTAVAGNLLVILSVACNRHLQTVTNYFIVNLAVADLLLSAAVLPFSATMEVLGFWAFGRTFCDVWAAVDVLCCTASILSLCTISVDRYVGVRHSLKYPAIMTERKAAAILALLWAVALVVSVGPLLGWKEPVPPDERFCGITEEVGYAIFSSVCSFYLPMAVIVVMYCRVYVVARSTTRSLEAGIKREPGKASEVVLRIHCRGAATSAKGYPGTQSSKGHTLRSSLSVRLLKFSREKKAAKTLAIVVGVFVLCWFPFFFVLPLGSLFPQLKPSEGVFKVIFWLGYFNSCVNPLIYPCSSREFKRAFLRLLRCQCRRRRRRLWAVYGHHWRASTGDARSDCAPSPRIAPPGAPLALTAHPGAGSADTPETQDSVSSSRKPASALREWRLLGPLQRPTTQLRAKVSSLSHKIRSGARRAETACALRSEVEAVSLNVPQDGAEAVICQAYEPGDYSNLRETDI
T1 sequence (P43140 whole entry): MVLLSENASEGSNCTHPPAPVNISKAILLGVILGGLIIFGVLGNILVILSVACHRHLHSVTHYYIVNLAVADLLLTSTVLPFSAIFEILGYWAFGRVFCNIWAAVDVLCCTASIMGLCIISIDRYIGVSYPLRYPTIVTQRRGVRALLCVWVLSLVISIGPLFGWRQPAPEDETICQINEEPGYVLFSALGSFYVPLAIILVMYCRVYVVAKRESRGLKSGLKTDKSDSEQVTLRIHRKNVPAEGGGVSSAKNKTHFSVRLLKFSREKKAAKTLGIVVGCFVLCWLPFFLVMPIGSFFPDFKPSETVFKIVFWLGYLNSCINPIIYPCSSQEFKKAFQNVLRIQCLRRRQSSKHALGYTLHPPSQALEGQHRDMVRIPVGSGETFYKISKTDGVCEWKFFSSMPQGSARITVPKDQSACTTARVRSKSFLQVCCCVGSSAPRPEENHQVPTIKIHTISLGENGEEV

[3] = target: T2, Alpha-2A adrenergic receptor (Rattus norvegicus, UniProt P22909); experiment: Displacement of [3H]RX821002 from adrenergic alpha2 receptor in rat cortex
T2 sequence (P22909 whole entry): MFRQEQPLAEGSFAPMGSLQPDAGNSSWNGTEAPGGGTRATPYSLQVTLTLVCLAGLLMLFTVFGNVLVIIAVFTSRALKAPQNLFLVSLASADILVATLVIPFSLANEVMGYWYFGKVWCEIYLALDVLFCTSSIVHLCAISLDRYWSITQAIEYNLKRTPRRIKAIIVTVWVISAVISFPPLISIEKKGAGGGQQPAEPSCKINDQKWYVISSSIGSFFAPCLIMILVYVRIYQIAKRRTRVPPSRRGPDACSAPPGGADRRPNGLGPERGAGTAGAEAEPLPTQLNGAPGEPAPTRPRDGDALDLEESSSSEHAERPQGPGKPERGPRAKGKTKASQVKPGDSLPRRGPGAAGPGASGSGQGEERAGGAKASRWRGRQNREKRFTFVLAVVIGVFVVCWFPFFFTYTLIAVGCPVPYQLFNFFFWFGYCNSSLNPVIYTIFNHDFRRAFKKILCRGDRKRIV

D(1A) dopamine receptor = D(1A) dopamine receptor (Rattus norvegicus, UniProt P18901); experiment: Displacement of [3H]SCH-23390 from dopamine D1 receptor in rat striatum
D(1A) dopamine receptor, sequence (P18901 whole entry): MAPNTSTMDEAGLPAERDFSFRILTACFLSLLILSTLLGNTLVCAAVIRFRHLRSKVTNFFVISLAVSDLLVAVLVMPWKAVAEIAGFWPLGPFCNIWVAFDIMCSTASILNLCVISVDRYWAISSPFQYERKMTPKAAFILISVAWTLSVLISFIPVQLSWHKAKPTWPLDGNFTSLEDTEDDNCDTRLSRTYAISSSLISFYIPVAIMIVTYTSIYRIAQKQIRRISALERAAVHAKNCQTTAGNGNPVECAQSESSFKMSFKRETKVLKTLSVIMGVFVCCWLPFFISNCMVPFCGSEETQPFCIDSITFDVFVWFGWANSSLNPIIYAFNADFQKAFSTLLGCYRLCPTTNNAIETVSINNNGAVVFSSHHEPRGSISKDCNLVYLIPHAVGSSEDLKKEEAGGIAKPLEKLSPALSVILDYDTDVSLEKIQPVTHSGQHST

D(2) dopamine receptor = D(2) dopamine receptor (Rattus norvegicus, UniProt P61169); experiment: Displacement of [3H]spiperone from dopamine D2 receptor in rat striatum
D(2) dopamine receptor, sequence (P61169 whole entry): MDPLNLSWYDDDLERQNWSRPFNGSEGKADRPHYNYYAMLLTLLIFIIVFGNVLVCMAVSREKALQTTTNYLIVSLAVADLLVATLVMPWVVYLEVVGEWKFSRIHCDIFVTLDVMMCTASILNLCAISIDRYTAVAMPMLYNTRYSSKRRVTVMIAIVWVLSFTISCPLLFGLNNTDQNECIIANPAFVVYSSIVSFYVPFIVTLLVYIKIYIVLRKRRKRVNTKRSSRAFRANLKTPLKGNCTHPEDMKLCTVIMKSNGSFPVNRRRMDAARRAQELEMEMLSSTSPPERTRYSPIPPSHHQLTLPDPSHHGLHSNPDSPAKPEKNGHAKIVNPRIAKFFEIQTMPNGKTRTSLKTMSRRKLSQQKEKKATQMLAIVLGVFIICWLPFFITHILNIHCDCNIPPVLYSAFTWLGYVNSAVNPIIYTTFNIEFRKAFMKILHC

[4] = target: Muscarinic acetylcholine receptor; experiment: Displacement of [3H]QNB from muscarinic receptor in rat cortex
[5] = target: T3, 5-hydroxytryptamine receptor 3A (Cavia porcellus) (UniProt O70212); experiment: Agonist activity at 5HT3 receptor in guinea pig thoracic aorta assessed as positive contractility potency at 100 uM; format: functional, tissue-based
T3 sequence (whole entry): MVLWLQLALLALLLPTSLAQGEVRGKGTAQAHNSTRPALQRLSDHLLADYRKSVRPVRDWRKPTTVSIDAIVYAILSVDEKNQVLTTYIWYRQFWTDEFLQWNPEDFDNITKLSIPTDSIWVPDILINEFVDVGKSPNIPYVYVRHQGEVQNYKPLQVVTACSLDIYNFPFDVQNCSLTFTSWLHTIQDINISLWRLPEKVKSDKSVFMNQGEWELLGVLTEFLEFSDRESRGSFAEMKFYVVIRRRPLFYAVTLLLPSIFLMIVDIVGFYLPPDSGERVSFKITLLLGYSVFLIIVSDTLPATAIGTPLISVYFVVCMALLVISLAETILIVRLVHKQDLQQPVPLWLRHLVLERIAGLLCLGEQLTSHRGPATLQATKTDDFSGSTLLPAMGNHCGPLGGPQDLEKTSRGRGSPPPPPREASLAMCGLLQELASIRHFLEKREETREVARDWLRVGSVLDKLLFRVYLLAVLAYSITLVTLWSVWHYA
Procedure, shortened: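 Guinea pig aortic helicoidal strips in PSS at 35 °C, aerated, under 1 g resting force, washed every 20 min for 1 h. Compounds added cumulatively 0.1-100 µM (DMSO vehicle); isometric contraction recorded.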

5-hydroxytryptamine receptor 2A, sequence (P14842 whole entry): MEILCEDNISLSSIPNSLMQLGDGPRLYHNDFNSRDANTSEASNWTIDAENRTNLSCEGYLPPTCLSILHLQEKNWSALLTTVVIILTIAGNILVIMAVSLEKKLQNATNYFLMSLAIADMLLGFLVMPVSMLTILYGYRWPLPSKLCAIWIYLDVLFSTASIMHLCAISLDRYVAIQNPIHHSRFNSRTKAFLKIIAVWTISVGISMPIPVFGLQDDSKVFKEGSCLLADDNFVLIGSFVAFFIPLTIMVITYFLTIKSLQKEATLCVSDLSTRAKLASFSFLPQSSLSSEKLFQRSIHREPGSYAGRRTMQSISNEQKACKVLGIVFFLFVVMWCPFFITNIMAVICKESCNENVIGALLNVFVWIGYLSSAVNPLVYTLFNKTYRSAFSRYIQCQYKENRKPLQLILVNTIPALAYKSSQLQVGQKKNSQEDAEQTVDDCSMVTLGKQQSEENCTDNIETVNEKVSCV

SMILES	Ki [1] [µM]	Ki [2] [µM]	Ki [3] [µM]	Ki (D(1A) dopamine receptor) [µM]	Ki (D(2) dopamine receptor) [µM]	Ki [4] [µM]	pD2 [5]
N[C@@H](CN1CCN(c2nc3cc(F)ccc3n3cccc23)CC1)C(=O)O	5.69	> 10	> 10	> 10	> 10	> 10	inactive
N/C(CN1CCN(c2nc3cc(F)ccc3n3cccc23)CC1)=N\O	> 10	> 10	> 10	> 10	> 10	> 10	inactive

Source: ChEMBL document CHEMBL1136924 (J Med Chem, 2009)
